Data set [1] has as its system THP-1. As to the kind of experiment: Antiinflammatory activity in LPS-stimulated human THP1 cells assessed as inhibition of TNFalpha formation at 1 uM pretreated 30 mins before LPS challenge measured after 24 hrs by ELISA. On the set-up: scale not given: the % may be the effect or the level left. Type of data set: functional. In short, it runs like this:
(§1)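 PMA-differentiated human THP-1 cells in RPMI 1640 with 10% FBS, penicillin and streptomycin. Compound or vehicle (0.5% DMSO) was added for 30 min at 37 °C, then E. coli 0127:B8 LPS. Cells were incubated 24 h at 37 °C, 5% CO2. Supernatant TNF-α and IL-6 were measured by ELISA. Percent inhibition of release was calculated versus control.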
For orientation: An ELISA detects its analyte on a solid surface through an enzyme-linked reagent.

Data set [2] deals with Radical scavenging activity. Nature of the data set: Antioxidant activity assessed as DPPH free radical scavenging activity at 1 uM after 2 mins by spectrophotometry. Type of data set: functional. On the technique in general: DPPH is a stable violet radical that fades when it is reduced.
Data set [3] deals with Radical scavenging activity. Nature of the data set: Antioxidant activity assessed as DPPH free radical scavenging activity at 1 uM after 4 mins by spectrophotometry. Type of data set: functional.
In data set [4] the test system is Radical scavenging activity. As to the kind of experiment: Antioxidant activity assessed as DPPH free radical scavenging activity at 1 uM after 6 mins by spectrophotometry. Type of data set: functional.
Data set [5] has as its system Radical scavenging activity. As to the kind of experiment: Antioxidant activity assessed as DPPH free radical scavenging activity at 1 uM after 8 mins by spectrophotometry. Type of data set: functional.
The subject of data set [6] is Radical scavenging activity. Nature of the data set: Antioxidant activity assessed as DPPH free radical scavenging activity at 1 uM after 10 mins by spectrophotometry. Type of data set: functional.
Data set [7] has as its system THP-1. Nature of the data set: Antiinflammatory activity in LPS-stimulated human THP1 cells assessed as inhibition of TNFalpha formation at 10 uM pretreated 30 mins before LPS challenge measured after 24 hrs by ELISA. Type of data set: functional. On the set-up: scale not given: the % may be the effect or the level left. In outline:
as §1

In data set [8] the test system is THP-1. Nature of the data set: Antiinflammatory activity in LPS-stimulated human THP1 cells assessed as inhibition of IL6 formation at 10 uM pretreated 30 mins before LPS challenge measured after 24 hrs by ELISA. Type of data set: functional. Set-up: scale not given: the % may be the effect or the level left. In outline:
as §1

Data set [9] deals with THP-1. Nature of the data set: Antiinflammatory activity in LPS-stimulated human THP1 cells assessed as inhibition of IL6 formation at 1 uM pretreated 30 mins before LPS challenge measured after 24 hrs by ELISA. Type of data set: functional. On the set-up: scale not given: the % may be the effect or the level left. In outline: as §1
Data set [10] in a line: Cytotoxicity against LPS-stimulated human THP-1 cells at 10 uM after 24 hrs by CCK-8 assay. Conditions: THP-1, 24 h. In general terms: Tetrazolium assays rely on reduction of a dye to a coloured formazan, in cell work by metabolically active cells.
Data set [11] has as its system Radical scavenging activity. As to the kind of experiment: Antioxidant activity assessed as DPPH free radical scavenging activity at 1 mM after 20 mins by spectrophotometry.

SMILES strings stand for the structures.

As to `C[C@@H]1C[C@H]2[C@@H]3CCC4=CC(=O)C=C[C@]4(C)[C@@]3(F)[C@@H](O)C[C@]2(C)[C@@]1(O)C(=O)CO` [DEXAMETHASONE], the Activity in [1] worked out at 73%.

Regarding `COc1cc(OC)c(C(=O)c2cccc(Cl)c2)c(O)c1CN1CCOCC1`, the Activity in [2] turned out to be 5.52%; in data set [3], 6.44%; in [4], 9.45%; in data set [5] it was 14.6%; in data set [6], 15.9%; in [7], 1%. Besides, the Activity in data set [8] is 83%; in data set [9], 42%; in data set [10], 39%; in [11], 33.4%.

As to `COc1cc(O)c(C(=O)c2cccc(Cl)c2)c(OC)c1`, the Activity in data set [2] is 3.21%; in data set [3], 3.9%; in [4], 4.2%; in data set [5] it was 6.52%; in [6] it was 7.6%; in data set [7], 0%. Moreover, the Activity in data set [8] is 78%; in data set [9] it was 31%; in data set [10] it was 49%; in data set [11], 16.4%.

(Values after ChEMBL document CHEMBL1156322, “Synthesis and biological evaluation of nitrogen-containing benzophenone analogues as TNF-alpha and IL-6 inhibitors with antioxidant activity” (Bioorg Med Chem Lett, 2010).)
